Experimental data reported in ChEMBL document CHEMBL5257040, “Discovery of VU2957 (Valiglurax): An mGlu4 Positive Allosteric Modulator Evaluated as a Preclinical Candidate for the Treatment of Parkinson's Disease” (ACS Med Chem Lett, 2019).
≈ marks a conversion by molar mass, not a printed value. Calls of active or inactive are those of the source. The rule behind the calls is not given here.

Tests used:
[1] = Elimination half life in Cynomolgus monkey at 0.2 mg/kg, iv and measured upto 24 hrs by LC-MS/MS analysis; format: ADME, organism-based, Macaca fascicularis; details: in vivo, read-out: beta t1/2 (converted)
Procedure, shortened: (§1)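 Single intravenous doses: mouse 1 mg/kg, SD rat 0.2 mg/kg, beagle dog 0.5 mg/kg, cynomolgus monkey 0.2 mg/kg. Plasma clearance, Vss and elimination half-life came from the plasma profiles. Values are means of two to three animals.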

[2] = Oral bioavailability in Sprague-Dawley rat at 3 mg/kg and measured upto 24 hrs by LC-MS/MS analysis; format: ADME, organism-based; details: in vivo
Procedure, shortened: (§2)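 Single-dose iv and oral PK in separate arms: mouse 1 mg/kg iv / 3 mg/kg po, SD rat 0.2/3, beagle 0.5/3, cynomolgus 0.2/3 mg/kg. Plasma parameters (Vss, Tmax, F) are means of two to three animals per species.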

[3] = Elimination half life in Beagle dog at 0.5 mg/kg, iv and measured upto 24 hrs by LC-MS/MS analysis; format: ADME, organism-based, Canis lupus familiaris; details: in vivo, read-out: beta t1/2 (converted); procedure, shortened: as §1
[4] = Genotoxicity in Salmonella typhimurium […] in presence of S9 fraction by Ames test; format: toxicity, subcellular; details: salmonella enterica subsp. enterica serovar typhimurium
Procedure, shortened: (§3)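 Ames bacterial reverse mutation test in strains TA98 and […], run with and without S9 metabolic activation.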

[5] = target: Nuclear receptor subfamily 1 group I member 2 (Rattus norvegicus, UniProt Q9R1A7); experiment: Activation of rat PXR
Sequence of Nuclear receptor subfamily 1 group I member 2 (Q9R1A7 whole entry): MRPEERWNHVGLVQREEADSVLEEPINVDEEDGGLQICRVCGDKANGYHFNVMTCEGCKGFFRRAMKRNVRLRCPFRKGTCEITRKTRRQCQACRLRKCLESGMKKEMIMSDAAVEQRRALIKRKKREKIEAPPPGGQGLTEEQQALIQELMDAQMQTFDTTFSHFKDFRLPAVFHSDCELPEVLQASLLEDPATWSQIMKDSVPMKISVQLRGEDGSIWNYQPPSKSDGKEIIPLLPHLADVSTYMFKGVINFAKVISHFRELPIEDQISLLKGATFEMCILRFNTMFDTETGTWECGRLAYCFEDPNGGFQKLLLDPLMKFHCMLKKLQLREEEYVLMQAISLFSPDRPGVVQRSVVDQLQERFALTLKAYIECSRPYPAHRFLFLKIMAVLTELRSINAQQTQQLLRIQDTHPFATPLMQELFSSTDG

[6] = Drug uptake in plasma of haloperidol-induced catalepsy Sprague-Dawley rat model at 0.3 to 30 mg/kg,po; format: ADME, organism-based; details: in vivo, dose 0.3-30 mg/kg
Procedure, shortened: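 Rats were given haloperidol 1.5 mg/kg i.p. to induce catalepsy and dosed orally at 0.3–30 mg/kg, N = 8–10 per group. Total plasma and CSF concentrations were measured alongside the catalepsy read-out. Satellite rats were used for PK in the time-course study.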

[7] = Cmax in Cynomolgus monkey at 3 mg/kg, po and measured upto 24 hrs by LC-MS/MS analysis; format: ADME, organism-based, Macaca fascicularis; design: dose 3 mg/kg, time < 24 hrs, route po; details: in vivo
Procedure, shortened: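 Single oral 3 mg/kg dose in mouse, SD rat, beagle and cyno. Cmax is the peak total plasma concentration. Values are means of two to three animals.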

[8] = Volume of distribution at steady state in CD-1 mouse plasma at 1 mg/kg, iv and measured upto 24 hrs by LC-MS/MS analysis; format: ADME, organism-based; details: read-out: Vdss; procedure, shortened: as §2
[9] = Solubility of compound in FaSSGF; format: ADME
[10] = Volume of distribution at steady state in Sprague-Dawley rat at 0.2 mg/kg, iv and measured upto 24 hrs by LC-MS/MS analysis; format: ADME, organism-based; details: in vivo, read-out: Vdss; procedure, shortened: as §2
[11] = Protein binding in mouse plasma assessed as fraction unbound incubated for 4 hrs by equilibrium dialysis based LC/MS/MS analysis; format: ADME, cell-free
[12] = target: Aryl hydrocarbon receptor (Homo sapiens, UniProt P35869); experiment: Activation of human AhR
[13] = Metabolic stability in dog liver microsomes assessed as intrinsic clearance at 1 uM preincubated for 5 mins followed by NADPH addition and measured for 45 mins by LC/MS/MS analysis; format: ADME, Canis lupus familiaris, Microsome; details: time 50 min, read-out: CLH
[14] = AUC (0 to infinity) in CD-1 mouse plasma at 3 mg/kg, po and measured upto 24 hrs by LC-MS/MS analysis; format: ADME, organism-based; design: dose 3 mg/kg, time < 24 hrs, route po
Procedure, shortened: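 Single oral 3 mg/kg dose in mouse, SD rat, beagle dog and cynomolgus monkey. Total plasma exposure after the oral dose gave Cmax, Tmax, AUC0-inf and F. Values are means of two to three animals.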

[15] = Brain to plasma permeability coefficient, Kp in cynomolgus monkey at 0.2 mg/kg, iv and measured upto 1 hrs by LC-MS/MS analysis; format: ADME, organism-based, Macaca fascicularis
Procedure, shortened: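 Total brain to total plasma partition coefficient (Kp) measured in mouse, SD rat and cynomolgus monkey. The unbound ratio (Kp,uu) was corrected with brain homogenate binding. Values are means of two to three animals.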

[16] = Genotoxicity in Salmonella typhimurium […] by Ames test; format: toxicity; details: salmonella enterica subsp. enterica serovar typhimurium; procedure, shortened: as §3
Kv4.3/KChIP2 = Kv4.3/KChIP2 (Homo sapiens, UniProt Q9NS61+Q9UK17); experiment: Inhibition of Kv4.3/KChIP2 (unknown origin) at 10 uM; format: toxicity
Sequence of Kv4.3/KChIP2 (Q9UK17 whole entry): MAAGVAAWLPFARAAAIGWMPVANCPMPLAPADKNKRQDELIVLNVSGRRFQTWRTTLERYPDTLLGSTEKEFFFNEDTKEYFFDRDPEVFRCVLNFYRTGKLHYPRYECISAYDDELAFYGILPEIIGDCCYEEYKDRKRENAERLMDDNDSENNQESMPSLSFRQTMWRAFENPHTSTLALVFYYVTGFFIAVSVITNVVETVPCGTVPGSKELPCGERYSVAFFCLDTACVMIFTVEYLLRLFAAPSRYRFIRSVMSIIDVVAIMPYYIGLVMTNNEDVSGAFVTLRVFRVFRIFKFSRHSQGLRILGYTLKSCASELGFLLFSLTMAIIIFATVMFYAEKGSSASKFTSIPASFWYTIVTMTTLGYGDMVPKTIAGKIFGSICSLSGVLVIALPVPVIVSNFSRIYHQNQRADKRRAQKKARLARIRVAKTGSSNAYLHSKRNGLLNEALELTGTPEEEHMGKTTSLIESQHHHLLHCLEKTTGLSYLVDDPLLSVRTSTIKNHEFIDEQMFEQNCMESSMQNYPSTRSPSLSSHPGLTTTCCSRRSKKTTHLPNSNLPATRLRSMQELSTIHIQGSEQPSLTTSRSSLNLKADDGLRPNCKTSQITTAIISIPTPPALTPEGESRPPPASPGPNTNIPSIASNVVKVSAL
Sequence of Kv4.3/KChIP2 (Q9NS61 whole entry): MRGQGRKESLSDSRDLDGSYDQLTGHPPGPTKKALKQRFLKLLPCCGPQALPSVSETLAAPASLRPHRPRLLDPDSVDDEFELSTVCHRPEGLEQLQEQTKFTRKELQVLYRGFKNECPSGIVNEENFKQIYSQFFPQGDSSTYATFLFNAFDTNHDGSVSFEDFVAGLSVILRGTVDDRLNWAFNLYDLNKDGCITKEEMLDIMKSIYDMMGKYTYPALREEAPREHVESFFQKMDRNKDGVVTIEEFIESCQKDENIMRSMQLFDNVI
Procedure, shortened: (§4)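 Cardiac ion channel electrophysiology (functional EP) panel, with percent inhibition measured at 10 μM.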

[17] = target: Metabotropic glutamate receptor 4 (Rattus norvegicus) (UniProt P31423); experiment: Positive allosteric modulator activity at rat mGlu4 in human HEK cells co-expressing […] assessed as maximum increase in by thallium flux preincubated for 2.5 mins followed by gluatamate addition and measured for 2 mins by thallium flux assay; format: cell-based; details: filed as positive allosteric modulator, time 4.5 min
P-gp (ABCB1) = P-gp (ABCB1) (Homo sapiens, UniProt P08183); experiment: Substrate activity at human P-gp assessed as efflux ratio; format: ADME; details: not told
[18] = Tmax in Cynomolgus monkey at 3 mg/kg, po and measured upto 24 hrs by LC-MS/MS analysis; format: ADME, organism-based, Macaca fascicularis; details: in vivo; procedure, shortened: as §2
Cytochrome P450 1A2 = Cytochrome P450 1A2 (Homo sapiens, UniProt P05177); experiment: Inhibition of CYP1A2 in human liver microsomes using […] as substrate preincubated for 15 mins followed by NADPH addition and measured after 8 mins by LC/MS/MS analysis; format: ADME, Microsome
Sequence of Cytochrome P450 1A2 (P05177 whole entry): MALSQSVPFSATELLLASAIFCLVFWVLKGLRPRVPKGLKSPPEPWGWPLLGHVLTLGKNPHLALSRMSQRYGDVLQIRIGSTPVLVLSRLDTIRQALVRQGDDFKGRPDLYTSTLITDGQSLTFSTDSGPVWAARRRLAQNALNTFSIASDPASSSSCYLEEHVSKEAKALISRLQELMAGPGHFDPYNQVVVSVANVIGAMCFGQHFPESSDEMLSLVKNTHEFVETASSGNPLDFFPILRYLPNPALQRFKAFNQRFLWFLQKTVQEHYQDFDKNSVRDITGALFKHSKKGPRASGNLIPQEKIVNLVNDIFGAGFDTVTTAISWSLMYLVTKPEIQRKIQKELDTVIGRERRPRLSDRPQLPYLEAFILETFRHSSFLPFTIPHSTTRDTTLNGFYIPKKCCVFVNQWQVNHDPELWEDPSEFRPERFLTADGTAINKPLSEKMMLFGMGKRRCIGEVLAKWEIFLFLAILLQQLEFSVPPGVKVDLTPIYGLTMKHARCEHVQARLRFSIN

[19] = Protein binding in human plasma assessed as fraction unbound incubated for 4 hrs by equilibrium dialysis based LC/MS/MS analysis; format: ADME, cell-free
[20] = Oral bioavailability in CD-1 mouse plasma at 3 mg/kg and measured upto 24 hrs by LC-MS/MS analysis; format: ADME, organism-based; procedure, shortened: as §2
[21] = Clearance in Beagle dog plasma at 0.5 mg/kg, iv and measured upto 24 hrs by LC-MS/MS analysis; format: ADME, organism-based, Canis lupus familiaris; procedure, shortened: as §1
[22] = target: Aryl hydrocarbon receptor (Rattus norvegicus, UniProt P41738); experiment: Activation of rat AhR
Sequence of Aryl hydrocarbon receptor (Rattus norvegicus, UniProt P41738) (P41738 whole entry): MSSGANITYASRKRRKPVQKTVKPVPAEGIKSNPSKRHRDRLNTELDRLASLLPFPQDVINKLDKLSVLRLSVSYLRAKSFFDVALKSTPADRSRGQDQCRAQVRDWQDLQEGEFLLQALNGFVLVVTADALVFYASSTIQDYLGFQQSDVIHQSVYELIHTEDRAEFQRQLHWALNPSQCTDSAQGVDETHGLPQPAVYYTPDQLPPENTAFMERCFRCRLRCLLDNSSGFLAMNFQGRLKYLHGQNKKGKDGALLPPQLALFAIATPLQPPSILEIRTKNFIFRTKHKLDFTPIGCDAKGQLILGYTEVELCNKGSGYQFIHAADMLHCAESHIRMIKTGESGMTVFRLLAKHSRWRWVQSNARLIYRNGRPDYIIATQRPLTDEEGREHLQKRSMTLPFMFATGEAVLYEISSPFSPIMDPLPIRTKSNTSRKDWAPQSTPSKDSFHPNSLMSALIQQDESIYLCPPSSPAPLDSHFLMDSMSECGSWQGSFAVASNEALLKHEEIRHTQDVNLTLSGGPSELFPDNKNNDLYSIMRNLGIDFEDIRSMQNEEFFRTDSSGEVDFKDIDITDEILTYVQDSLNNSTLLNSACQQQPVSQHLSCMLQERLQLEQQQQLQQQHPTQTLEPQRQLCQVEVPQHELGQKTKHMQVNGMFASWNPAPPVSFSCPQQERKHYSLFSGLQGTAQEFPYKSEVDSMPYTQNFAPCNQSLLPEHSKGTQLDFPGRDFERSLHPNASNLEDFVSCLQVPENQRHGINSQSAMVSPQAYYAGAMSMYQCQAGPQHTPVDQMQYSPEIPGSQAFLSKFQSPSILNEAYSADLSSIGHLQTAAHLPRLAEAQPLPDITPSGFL

Cytochrome P450 2D6 = Cytochrome P450 2D6 (Homo sapiens, UniProt P10635); experiment: Inhibition of CYP2D6 in human liver microsomes using […] as substrate preincubated for 15 mins followed by NADPH addition and measured after 8 mins by LC/MS/MS analysis; format: ADME, Microsome
Sequence of Cytochrome P450 2D6 (P10635 whole entry): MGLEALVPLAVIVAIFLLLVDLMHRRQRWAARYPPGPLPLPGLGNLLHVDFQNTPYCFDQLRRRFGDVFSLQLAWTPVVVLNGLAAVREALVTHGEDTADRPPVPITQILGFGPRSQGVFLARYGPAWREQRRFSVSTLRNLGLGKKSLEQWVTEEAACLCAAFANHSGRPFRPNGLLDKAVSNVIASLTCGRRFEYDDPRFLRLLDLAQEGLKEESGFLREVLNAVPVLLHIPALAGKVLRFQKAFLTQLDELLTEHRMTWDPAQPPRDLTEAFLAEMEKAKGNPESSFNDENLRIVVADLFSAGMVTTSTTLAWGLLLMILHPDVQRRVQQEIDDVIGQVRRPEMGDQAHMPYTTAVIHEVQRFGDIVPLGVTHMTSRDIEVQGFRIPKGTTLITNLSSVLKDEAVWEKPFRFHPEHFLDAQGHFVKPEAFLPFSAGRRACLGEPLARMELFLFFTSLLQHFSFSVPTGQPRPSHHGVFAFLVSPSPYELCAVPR

Rattus norvegicus = experiment: Reversal of haloperidol-induced catalepsy Sprague-Dawley rat model at 0.3 to 30 mg/kg,po and measured upto 6 hrs; format: functional, organism-based; details: dose 0.3-30 mg/kg
Procedure, shortened: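 Time course in the haloperidol (1.5 mg/kg i.p.) catalepsy model in rats after a single 30 mg/kg oral dose, followed for up to 6 h. Satellite rats dosed in parallel gave plasma and CSF exposures.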

[23] = Clearance in CD-1 mouse plasma at 1 mg/kg, iv and measured upto 24 hrs by LC-MS/MS analysis; format: ADME, organism-based; procedure, shortened: as §1
[24] = target: Metabotropic glutamate receptor 1 (Rattus norvegicus, UniProt P23385); experiment: Positive allosteric modulator activity at rat mGlu1 in human HEK cells assessed assessed as increase in calcium flux preincubated for 2.5 mins followed by gluatamate addition by Fluo-4 AM dye based calcium mobilization assay; format: cell-based
Kv1.5 = Kv1.5 (Homo sapiens, UniProt P22460); experiment: Inhibition of Kv1.5 (unknown origin) at 10 uM; format: toxicity; procedure, shortened: as §4
Sequence of Kv1.5 (P22460 whole entry): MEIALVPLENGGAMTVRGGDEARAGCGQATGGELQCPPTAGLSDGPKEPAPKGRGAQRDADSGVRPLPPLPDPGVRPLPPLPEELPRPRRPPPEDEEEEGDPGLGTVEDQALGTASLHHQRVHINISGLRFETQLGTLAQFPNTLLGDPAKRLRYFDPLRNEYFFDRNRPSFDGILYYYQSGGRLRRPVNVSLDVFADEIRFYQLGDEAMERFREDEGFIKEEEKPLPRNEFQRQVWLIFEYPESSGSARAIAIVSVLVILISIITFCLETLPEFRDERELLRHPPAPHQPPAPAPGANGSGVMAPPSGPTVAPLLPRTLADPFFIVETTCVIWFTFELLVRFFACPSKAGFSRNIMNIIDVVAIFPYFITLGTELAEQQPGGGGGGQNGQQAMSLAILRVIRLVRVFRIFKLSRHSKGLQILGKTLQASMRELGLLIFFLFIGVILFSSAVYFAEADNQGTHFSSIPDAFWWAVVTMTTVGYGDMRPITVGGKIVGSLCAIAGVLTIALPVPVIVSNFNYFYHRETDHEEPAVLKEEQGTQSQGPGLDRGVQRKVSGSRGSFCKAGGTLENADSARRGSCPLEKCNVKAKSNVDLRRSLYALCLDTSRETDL

[25] = Cmax in Sprague-Dawley rat at 30 mg/kg, po administered as spray-dried dispersion formulation and measured after 24 hrs by LC-MS/MS analysis; format: ADME, organism-based; design: time 24 hrs, dose 30 mg/kg, route po; details: in vivo
Procedure, shortened: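 Rats were dosed orally at 3, 10 and 30 mg/kg with a spray-dried dispersion of the free base and HPMCP-HP55 polymer (25%/75%), in 30% Dexolve. Total plasma Cmax and AUC were measured, N = 3.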

[26] = target: Amine oxidase [flavin-containing] B (Homo sapiens, UniProt P27338); experiment: Binding affinity to MAO-B (unknown origin)
Sequence of Amine oxidase [flavin-containing] B (P27338 whole entry): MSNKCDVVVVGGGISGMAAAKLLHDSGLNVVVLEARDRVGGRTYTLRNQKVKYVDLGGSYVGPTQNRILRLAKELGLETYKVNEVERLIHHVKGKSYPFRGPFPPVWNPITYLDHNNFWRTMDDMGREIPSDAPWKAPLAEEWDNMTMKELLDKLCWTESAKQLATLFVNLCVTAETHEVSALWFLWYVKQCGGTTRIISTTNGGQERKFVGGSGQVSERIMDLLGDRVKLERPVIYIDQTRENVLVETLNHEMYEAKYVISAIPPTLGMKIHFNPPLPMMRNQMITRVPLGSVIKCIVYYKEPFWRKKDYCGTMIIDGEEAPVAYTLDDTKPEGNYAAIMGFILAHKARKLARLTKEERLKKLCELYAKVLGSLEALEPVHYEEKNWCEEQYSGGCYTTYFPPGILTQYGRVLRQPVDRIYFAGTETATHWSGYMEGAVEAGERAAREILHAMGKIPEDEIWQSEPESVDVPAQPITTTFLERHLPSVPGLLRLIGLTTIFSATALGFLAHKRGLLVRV

`FC(F)(F)c1nccc2cc(Nc3n[nH]c4ncccc34)ccc12` gave a half-life [1] of 3.98 h, a bioavailability [2] of 100% and a half-life [3] of 2.95 h. For the same compound, the Activity [4] was “Non-Toxic”, the Activity [5] was “Not Active” and the concentration [6] was 322 nM. The Cmax [7] was 260 nM, the Vd [8] was 9.93 L/kg and the solubility [9] was 9 µg/mL (≈ 27.3 µM). The Vd [10] was 3 L/kg, the fraction unbound at 4 h [11] was 0.015 and the Activity [12] was “Not Active”. For the same compound, the CLint scaled at 1 µM [13] was 18.1 mL/min/kg, the AUC(0-inf) [14] was 1.55 µM·h and the Kp at 1 h [15] was 1.24. For the same compound, the Activity [16] was “Non-Toxic”, the inhibition at 10 µM (Kv4.3/KChIP2) was under 50% and the Emax [17] was 132%. It also gave an efflux ratio (P-gp (ABCB1)) of 1.3, a Tmax [18] of 6 h and an IC50 (Cytochrome P450 1A2) of 1.5 µM. The fraction unbound at 4 h [19] was 0.016, the bioavailability [20] was 79% and the clearance [21] was 31.6 mL/min/kg. For the same compound, the Activity [22] was “Not Active”, the IC50 (Cytochrome P450 2D6) was over 30 µM and the Activity (Rattus norvegicus) was “Active”. For the same compound, the clearance [23] was 78.3 mL/min/kg, the EC50 [24] was over 10 µM and the inhibition at 10 µM (Kv1.5) was under 50%. For the same compound, the Cmax [25] was 6050 nM and the EC50 [26] was over 30 µM.
